Measurements as given in ChEMBL document CHEMBL1629652, “Immobilization reduces the activity of surface-bound cationic antimicrobial peptides with no influence upon the activity spectrum” (Antimicrob Agents Chemother, 2009).
Values after ≈ are worked out from the molar mass of the structure shown. Where a SMILES comes first, the peptide text is derived from it.

Assays:
Bacillus subtilis [1] = test: Antimicrobial activity against Bacillus subtilis DSM 347 after 17 hrs; format: functional; conditions: DSM 347, 17 h
How it was run: (§1)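 Mid-log cells (OD600 0.4 to 0.5, grown in LB at 37°C, 180 rpm) in LB at 1.6 x 10^6 cells/ml. Soluble peptides were tested in microtiter wells at 100 to 0.05 µM (twofold dilutions). Resin-bound peptides were tested in tubes at 0.5 to 80 mg/ml resin with horizontal shaking. Incubation 37°C, 180 rpm; A600 read at 17 h; triplicate. Resin MICs were converted to mM using peptide loading per mg resin.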

Bacillus subtilis [2] = test: Bactericidal activity against Bacillus subtilis DSM 347 after 24 hrs; format: functional; conditions: DSM 347, 24 h
How it was run: (§2)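 MBC: after the 17 h LB broth dilution growth assay (1.6 x 10^6 cells/ml, 37°C, shaking), 200 µl from wells at or above the MIC was spread on LB agar. Plates were incubated 24 h at 37°C and colonies counted. MBC is the lowest concentration giving no colonies. Triplicate.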

Escherichia coli [3] = test: Bactericidal activity against Escherichia coli DH5[alpha] after 24 hrs; format: functional; how it was run: as §2
Escherichia coli [4] = test: Antimicrobial activity against Escherichia coli DH5[alpha] after 17 hrs; format: functional; how it was run: as §1
[5] = Cytotoxicity against human RBC assessed as hemolytic activity after 30 mins by spectrophotometry; format: cell-based; conditions: erythrocyte, 0.5 h
How it was run: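 Human RBCs were washed in 10 mM Tris, 150 mM NaCl, pH 7.4 and incubated at 2.5 x 10^8 cells/ml with peptide in 1 ml buffer for 30 min with gentle shaking. Samples were ice-cooled and centrifuged (2,000 x g, 4°C, 5 min); supernatant was diluted in 0.5% NH4OH and read at OD540. 0.5% NH4OH served as 100% lysis. EC25 was taken from dose-response curves.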

Row | MIC (Bacillus subtilis [1]) | MIC (Escherichia coli [4]) | SMILES | MBC (Bacillus subtilis [2]) | MBC (Escherichia coli [3]) | EC25 [5]
1 | 1.6 µM (≈ 4.02 µg/mL) | 0.8 µM (≈ 2.01 µg/mL) | CC[C@H](C)[C@H](NC(=O)CN)C(=O)NCC(=O)N[C@@H](CCCCN)C(=O)N[C@@H](Cc1ccccc1)C(=O)N[C@H](C(=O)N[C@@H](Cc1cnc[nH]1)C(=O)N[C@@H](C)C(=O)N[C@H](C(=O)N[C@@H](CCCCN)C(=O)N[C@@H](CCCCN)C(=O)N[C@@H](Cc1c[nH]c2ccccc12)C(=O)NCC(=O)N[C@@H](CCCCN)C(=O)N[C@H](C(=O)N[C@@H](Cc1ccccc1)C(=O)N[C@H](C(=O)NCC(=O)N[C@@H](CCC(=O)O)C(=O)N[C@H](C(=O)N[C@@H](C)C(=O)N[C@@H](CCCCN)C(=O)N[C@@H](CO)C(N)=O)[C@@H](C)CC)[C@@H](C)CC)[C@@H](C)O)C(C)C)[C@@H](C)CC (H-GIGKFIHAVKKWGKTFIGEIAKS-NH2) | 1.6 µM (≈ 4.02 µg/mL) | 0.8 µM (≈ 2.01 µg/mL) | 334 µM
2 | 0.8 µM (≈ 1.53 µg/mL) | 12.5 µM (≈ 24 µg/mL) | CC(=O)N[C@@H](CCCCN)C(=O)N[C@@H](CC(C)C)C(=O)N[C@@H](C)C(=O)N[C@@H](CC(C)C)C(=O)N[C@@H](CCCCN)C(=O)N[C@@H](CC(C)C)C(=O)N[C@@H](C)C(=O)N[C@@H](CC(C)C)C(=O)N[C@@H](CCCCN)C(=O)N[C@@H](C)C(=O)N[C@@H](CC(C)C)C(=O)N[C@@H](CCCCN)C(=O)N[C@@H](C)C(=O)N[C@@H](C)C(=O)N[C@@H](CC(C)C)C(=O)N[C@@H](CCCCN)C(=O)N[C@@H](CC(C)C)C(=O)N[C@@H](C)C(N)=O | 0.8 µM (≈ 1.53 µg/mL) | 12.5 µM (≈ 24 µg/mL) | 9.1 µM
3 | 0.8 µM (≈ 1.5 µg/mL) | 1.6 µM (≈ 3 µg/mL) | CC(C)C[C@H](NC(=O)[C@H](C)NC(=O)[C@H](CCCCN)NC(=O)[C@H](CC(C)C)NC(=O)[C@H](C)NC(=O)[C@H](CC(C)C)NC(=O)[C@H](CCCCN)NC(=O)[C@H](CC(C)C)NC(=O)[C@H](C)NC(=O)[C@H](CC(C)C)NC(=O)[C@@H](N)CCCCN)C(=O)N[C@@H](CCCCN)C(=O)N[C@@H](C)C(=O)N[C@@H](C)C(=O)N[C@@H](CC(C)C)C(=O)N[C@@H](CCCCN)C(=O)N[C@@H](CC(C)C)C(=O)N[C@@H](C)C(N)=O | 0.8 µM (≈ 1.5 µg/mL) | 1.6 µM (≈ 3 µg/mL) | 13.1 µM
4 | 1.6 µM (≈ 4.09 µg/mL) | 3.1 µM (≈ 7.93 µg/mL) | CC[C@H](C)[C@H](NC(=O)CNC(C)=O)C(=O)NCC(=O)N[C@@H](CCCCN)C(=O)N[C@@H](Cc1ccccc1)C(=O)N[C@H](C(=O)N[C@@H](Cc1cnc[nH]1)C(=O)N[C@@H](C)C(=O)N[C@H](C(=O)N[C@@H](CCCCN)C(=O)N[C@@H](CCCCN)C(=O)N[C@@H](Cc1c[nH]c2ccccc12)C(=O)NCC(=O)N[C@@H](CCCCN)C(=O)N[C@H](C(=O)N[C@@H](Cc1ccccc1)C(=O)N[C@H](C(=O)NCC(=O)N[C@@H](CCC(=O)O)C(=O)N[C@H](C(=O)N[C@@H](C)C(=O)N[C@@H](CCCCN)C(=O)N[C@@H](CO)C(N)=O)[C@@H](C)CC)[C@@H](C)CC)[C@@H](C)O)C(C)C)[C@@H](C)CC (Ac-GIGKFIHAVKKWGKTFIGEIAKS-NH2) | 1.6 µM (≈ 4.09 µg/mL) | 3.1 µM (≈ 7.93 µg/mL) | > 400 µM
